Screening data (PubChem BioAssay)
An excerpt weighted towards active compounds, which were near 2.9% of everything screened.
MEKK2 WT-MEK5 = raises or lowers MEK5 binding to wildtype human MEKK2 PB1 domain; hit rate 1.1% among 290,000; bead flow cytometry, Alexa488-MEK5 binding to MEKK2 WT; actives lie on both sides; Q9Y2U5; binding response (% of control), % at 10 µM; AID 1531; in the data active = binding response below about 67% or above about 130%
MEKK3 PB1 HTS = raises or lowers MEK5 binding to the human MEKK3 PB1 domain. Q99759. bead-based flow cytometry, Alexa488-MEK5 binding to MEKK3; actives lie on both sides; 0 = blocked by unlabeled MEK5, 100 = vehicle. binding response (% of control), % at 10 µM. hit rate 1.4% among 290,000;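 active = binding response more than 3 SD above or below the average of its plate-row segment, actives on both sides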;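 note: Alexa488 bead fluorescence after subtracting the streptavidin-only scavenger bead signal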
ATG4B inh = ATG4B (human) cysteine protease inhibition | Q9Y4P1 | hit rate 0.51% among 340,000 | inhibition, % at 8.33 µM | ATG4B cleavage of LC3-PLA2, NBD-HPC fluorescence, 1 h; in the data active = inhibition above about 40%
Target sequence (Q9Y4P1 whole entry, looked up): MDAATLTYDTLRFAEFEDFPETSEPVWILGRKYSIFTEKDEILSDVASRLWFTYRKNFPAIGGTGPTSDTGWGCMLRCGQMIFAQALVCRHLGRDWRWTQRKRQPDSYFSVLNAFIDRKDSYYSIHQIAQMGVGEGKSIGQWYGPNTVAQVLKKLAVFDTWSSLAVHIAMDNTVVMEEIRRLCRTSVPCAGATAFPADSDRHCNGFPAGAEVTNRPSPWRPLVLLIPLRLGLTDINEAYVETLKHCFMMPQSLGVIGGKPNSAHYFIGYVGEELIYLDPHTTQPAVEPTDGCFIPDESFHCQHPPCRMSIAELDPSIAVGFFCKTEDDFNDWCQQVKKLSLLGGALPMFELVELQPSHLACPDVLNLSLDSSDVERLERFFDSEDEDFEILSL
MEKK2 mut-MEK5 = signal of MEK5 binding to mutant human MEKK2 PB1 domain; percent response, % at 10 µM; hit rate 0.35% among 290,000; bead flow cytometry, Alexa488-MEK5 binding to MEKK2 mutant; in the data active = percent response above about 24%, passing the limit was not always enough
Beta2AR agonist = human beta-2 adrenergic receptor agonism by FAP; Am2.2-beta2AR cells, FAP receptor internalization, flow cytometry; response, % (no concentration beside the values); hit rate 0.43% among 340,000;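 active = response above a set limit, near 3 SD of response in nonfluorescent compounds, cut at about 42% in these data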
Dynein cargo inh = blocks dynein driven cargo transport along microtubules | 3617.4 mouse cells, GR-EGFP nuclear translocation imaging; test concentration mostly 20 µM; stimulated with dexamethasone, 1 µM; hits give low values | z-score, hits read low | hit rate 0.47% among 220,000;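 active = plate z-score of nuclear minus cytoplasmic receptor signal below a set negative limit, without overly bright fluorescence or cell loss, cut at about -3.5 in these data, passing the limit was not always enough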;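 note: z-score of nuclear minus cytoplasmic ring GR-EGFP intensity difference per well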
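Also added: dexamethasone, 1.0 µM final. Medium: tet-free, stripped-serum medium. Detection: fixed, Hoechst-stained cells imaged at 10x for EGFP. Read-out: nuclear-to-cytoplasmic GR-EGFP distribution per well. Times: induction 48 h, compound 1 h, agonist 30 min.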
Numbers stand for hits; [ ] = dose if it differs, or a comment.

CCCCN(CC)S(=O)(=O)c1ccc(C(=O)N(CCCN(C)C)c2nc3cc(C)cc(C)c3s2)cc1 was read as MEKK2 WT-MEK5 162.0, MEKK3 PB1 HTS 145.0, ATG4B inh inactive, MEKK2 mut-MEK5 inactive, Beta2AR agonist inactive and Dynein cargo inh inactive.
For CCN(CC)c1ccc(NC2=C(Cl)C(=O)c3ccccc3C2=O)cc1 the results were MEKK2 WT-MEK5 inactive, MEKK3 PB1 HTS inactive, ATG4B inh inactive, MEKK2 mut-MEK5 inactive, Beta2AR agonist 74.3 and Dynein cargo inh -4.42.
For CCN(CC)c1ccc(C=NCCNS(=O)(=O)c2ccc(C)cc2)cc1 the results were MEKK2 WT-MEK5 -6.0, MEKK3 PB1 HTS inactive, ATG4B inh inactive, MEKK2 mut-MEK5 inactive and Beta2AR agonist inactive.
`CCN(CC)CCNc1ncnc2c1sc1nc(N3CCOCC3)c3c(c12)CCCC3` gave MEKK2 WT-MEK5 inactive, MEKK3 PB1 HTS inactive, ATG4B inh inactive, MEKK2 mut-MEK5 inactive, Beta2AR agonist inactive and Dynein cargo inh inactive.
For Cc1ccccc1-n1ccnc1SCC(=O)NC1CCCC1 the results were MEKK2 WT-MEK5 inactive, MEKK3 PB1 HTS inactive, ATG4B inh inactive, MEKK2 mut-MEK5 inactive and Beta2AR agonist inactive.
CC12CC(NC(=O)N1c1cccc(C(=O)Nc3ncn[nH]3)c1)c1ccccc1O2 (stereo unspecified) was read as MEKK2 WT-MEK5 inactive, MEKK3 PB1 HTS inactive, ATG4B inh inactive, MEKK2 mut-MEK5 inactive, Beta2AR agonist inactive and Dynein cargo inh inactive.
`Cn1cc(/C=C2\SC(=S)N(NC(=O)c3cccc(Cl)c3)C2=O)c2ccccc21` gave MEKK2 WT-MEK5 48[inhibitor], MEKK3 PB1 HTS inactive, ATG4B inh inactive, MEKK2 mut-MEK5 inactive, Beta2AR agonist inactive and Dynein cargo inh inactive.
Screening CC(=O)N1CCCC1(C(=O)O)c1ccccc1 (stereo unspecified) returned MEKK2 WT-MEK5 -3.0, MEKK3 PB1 HTS inactive, ATG4B inh inactive, MEKK2 mut-MEK5 inactive, Beta2AR agonist inactive and Dynein cargo inh inactive.
Screening O=Cc1cc2ccccc2nc1SCc1ccc(Cl)cc1 returned MEKK2 WT-MEK5 inactive, MEKK3 PB1 HTS inactive, ATG4B inh inactive, MEKK2 mut-MEK5 inactive, Beta2AR agonist 46 and Dynein cargo inh inactive.
`O=C(Nn1cnc2ccccc2c1=O)c1c(F)cccc1F` gave MEKK2 WT-MEK5 inactive, MEKK3 PB1 HTS inactive, ATG4B inh inactive, MEKK2 mut-MEK5 inactive and Beta2AR agonist inactive.
For COc1ccc2nc(C)cc(N/N=C/c3ccccc3)c2c1 the results were ATG4B inh inactive and Beta2AR agonist 47.
Screening CCOc1cc(/C=C2/C(=O)ON=C2C)ccc1OCc1ccccc1F returned MEKK2 WT-MEK5 inactive, MEKK3 PB1 HTS inactive, ATG4B inh inactive, MEKK2 mut-MEK5 inactive, Beta2AR agonist 77 and Dynein cargo inh inactive.
`C=CCn1cc(CN2CCC(C(=O)Nc3cccc(-c4cccc(F)c4)c3)CC2)c(C)n1` gave MEKK2 WT-MEK5 135.0, MEKK3 PB1 HTS inactive, ATG4B inh inactive, MEKK2 mut-MEK5 inactive and Beta2AR agonist inactive.
Clc1ccc2c(SCC3CO3)c3ccccc3nc2c1 (stereo unspecified) was read as ATG4B inh inactive and Beta2AR agonist 82.
Screening CN(C(=O)c1c(Br)cnn1C)C12CC3CC(CC(C3)C1)C2 returned MEKK2 WT-MEK5 inactive, MEKK3 PB1 HTS 144, MEKK2 mut-MEK5 inactive and Dynein cargo inh inactive.
Screening CC(C)(C)OC(=O)N1CCCC1C(=O)NCCc1ccccc1 (stereo unspecified) returned MEKK2 WT-MEK5 inactive, MEKK3 PB1 HTS inactive, ATG4B inh inactive, MEKK2 mut-MEK5 inactive, Beta2AR agonist 54.6 and Dynein cargo inh inactive.
`CCN(C1CCS(=O)(=O)C1)S(=O)(=O)c1ccc(Cl)s1` (stereo unspecified) gave ATG4B inh inactive and Beta2AR agonist inactive.
For C#CCOc1ccc(/C=C2/C(=O)N(c3cccc(C(=O)O)c3)N=C2C)cc1OC the results were MEKK2 WT-MEK5 inactive, MEKK3 PB1 HTS inactive, ATG4B inh inactive, MEKK2 mut-MEK5 inactive and Beta2AR agonist inactive.
`CCOC(=O)c1c(-c2ccccc2)csc1/N=C/C1C(=O)CCCC1=O` gave MEKK2 WT-MEK5 inactive, MEKK3 PB1 HTS inactive, ATG4B inh inactive, MEKK2 mut-MEK5 70.0, Beta2AR agonist inactive and Dynein cargo inh inactive.
Screening O=C(Nc1cnccn1)c1ccc(Cl)cc1 returned MEKK2 WT-MEK5 inactive, MEKK3 PB1 HTS inactive, ATG4B inh inactive, MEKK2 mut-MEK5 inactive and Beta2AR agonist inactive.
For COc1ccc(-c2nn(-c3ccccc3)cc2/C=N/NC(=O)c2ccc(Br)o2)cc1 the results were MEKK2 WT-MEK5 inactive, MEKK3 PB1 HTS inactive, ATG4B inh inactive, MEKK2 mut-MEK5 inactive, Beta2AR agonist 61 and Dynein cargo inh inactive.
`CC(C(=O)N(C)C1CCS(=O)(=O)C1)N1C(=O)/C(=C/c2ccco2)SC1=S` (stereo unspecified) gave MEKK2 WT-MEK5 inactive, MEKK3 PB1 HTS inactive, ATG4B inh inactive, MEKK2 mut-MEK5 inactive and Beta2AR agonist inactive.
For Cc1cc(=O)n2c3ccccc3n(CC(O)CN3CCC(C)CC3)c2c1C#N (stereo unspecified) the results were MEKK2 WT-MEK5 inactive, MEKK3 PB1 HTS 135, ATG4B inh inactive, MEKK2 mut-MEK5 inactive, Beta2AR agonist inactive and Dynein cargo inh inactive.
Screening COc1ccccc1N1CCN(CC(=O)Nc2sccc2C#N)CC1 returned MEKK2 WT-MEK5 inactive, MEKK3 PB1 HTS inactive, ATG4B inh inactive, MEKK2 mut-MEK5 inactive, Beta2AR agonist inactive and Dynein cargo inh inactive.
Screening C#CCOCCOCCOCCNc1nc(N2CCN(C(=O)CCCCCCCCCCNC(=O)[C@@H](CCC(=O)O)n3cc(CCCCCN)nn3)CC2)nc(N2CCN(C(=O)CCCCCCCCCCNC(=O)[C@H](CCCCN)n3cc(C[C@@H](C)CC)nn3)CC2)n1 returned ATG4B inh inactive and Beta2AR agonist inactive.
O=C(c1ccc(F)cc1)N(Cc1cccs1)C1CCS(=O)(=O)C1 (stereo unspecified) was read as MEKK2 WT-MEK5 0.0[inhibitor], MEKK3 PB1 HTS 2.0[inhibitor], ATG4B inh inactive, MEKK2 mut-MEK5 inactive and Beta2AR agonist inactive.
Screening O=c1[nH]c(SCc2ccc(Cl)cc2)nc2ccccc12 returned MEKK2 WT-MEK5 inactive, MEKK3 PB1 HTS inactive, ATG4B inh inactive, MEKK2 mut-MEK5 inactive, Beta2AR agonist inactive and Dynein cargo inh inactive.
O=C(C1CCC(CNS(=O)(=O)c2cccs2)CC1)N1CCN(c2ccc(F)cc2)CC1 (stereo unspecified) was read as MEKK2 WT-MEK5 inactive, MEKK3 PB1 HTS 77[inhibitor], ATG4B inh inactive, MEKK2 mut-MEK5 inactive and Beta2AR agonist inactive.
O=C(Cn1cc(/C=C\[N+](=O)[O-])c2ccccc21)Nc1ccccc1 was read as MEKK2 WT-MEK5 inactive, MEKK3 PB1 HTS inactive, ATG4B inh inactive, MEKK2 mut-MEK5 inactive, Beta2AR agonist 84 and Dynein cargo inh inactive.
`O=C(CSc1nc2c(c(=O)n1-c1ccc(Cl)cc1)SCC2)NCc1ccco1` gave ATG4B inh inactive, Beta2AR agonist inactive and Dynein cargo inh inactive.
